# Most compounds without a hit are left out; they make up all but 3.5% or so of the library.
# RGS4 act – RGS4 potentiators or activators, primary screen, cell-based, HEK293 M3R inducible RGS4, calcium flux; 310,000 tested, 0.92% active; AID 463111, 2010; carbachol calcium flux Fluo4; hits give low values; B-score at 10 µM;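 active means B-score of the integrated calcium signal more than 4 SD below the library mean, with starting fluorescence not abnormally high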;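 further: negative B-score means reduced calcium response which marks RGS4 activation or potentiation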
#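 Also added: carbachol at ECmax as muscarinic agonist stimulus; Assay system: HEK293 cells with stable M3R and inducible RGS4; Timing: overnight RGS4 induction, 30 min dye load 37 °C, 20 min compound RT; Measured by: Fluo4-AM (2 µM) calcium-flux fluorescence, kinetic read.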
# MrgX1 PAM – positive allosteric modulators of MrgX1, primary screen, HEK293 cells, Fluo-4 calcium flux. AID 588675, 2011. Mas-related G-protein coupled receptor member X1 (Homo sapiens), Q96LB2. FDSS; hits give high values. 310,000 tested, 0.63% active. B-score at 10 µM;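 active means plate-corrected calcium response at least 3 library SD above typical, normal starting fluorescence, not activating the receptor alone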;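 further: compound read alongside a low EC10 to EC30 dose of BAM8-22 agonist; peak minus trough fluorescence over baseline measured at the second addition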
# Target sequence (Q96LB2 whole entry, looked up): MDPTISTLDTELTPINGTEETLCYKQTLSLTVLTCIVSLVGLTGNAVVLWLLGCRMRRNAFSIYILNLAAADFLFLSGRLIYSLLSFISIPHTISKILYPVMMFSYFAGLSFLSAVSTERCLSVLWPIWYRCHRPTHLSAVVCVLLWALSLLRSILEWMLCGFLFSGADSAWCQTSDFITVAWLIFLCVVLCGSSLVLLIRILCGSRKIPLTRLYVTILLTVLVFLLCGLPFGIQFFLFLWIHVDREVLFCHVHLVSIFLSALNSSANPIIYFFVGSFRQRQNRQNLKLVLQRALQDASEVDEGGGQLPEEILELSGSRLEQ
# MrgX1 agonist – agonists of human MrgX1 receptor, primary screen, HEK293 cells, Fluo-4 calcium flux; Fluo-4 calcium fluorescence, agonist mode; hits give high values; B-score at 10 µM; 310,000 tested, 0.44% active;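 active means calcium response B-score plate-corrected fluorescence ratio at least 3 library SD, with starting fluorescence B-score inside 5 SD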
#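 Test system: HEK293 cells stably expressing human MrgX1 receptor; Input: fifteen thousand cells per well; Dosing: compound delivered in addition one of three; Schedule: overnight seeding, then 1 h dark dye loading; Technique: Fluo-4 NW calcium fluorescence; Measure: B-scored fluorescence response ratio; Controls: positive and negative controls per plate.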
# RGS4 block – RGS4 inhibitors, primary screen, cell-based, HEK293 M3R inducible RGS4, calcium flux; Regulator of G-protein signaling 4 (Homo sapiens), P49798; Fluo-4 calcium flux; hits give high values; triggered by carbachol at its EC20; B-score at 10 µM; 310,000 tested, 0.45% active;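 active means B-score, a plate-corrected calcium signal, over three deviations above library mean, with baseline fluorescence within five deviations of library mean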;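 further: RGS4 expression induced by doxycycline in cells with stable M3 receptor; B-score is computed from the integrated fluorescence ratio over baseline after carbachol; higher B-score means a larger calcium signal and so more RGS4 inhibition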
# Target sequence (P49798 whole entry, looked up): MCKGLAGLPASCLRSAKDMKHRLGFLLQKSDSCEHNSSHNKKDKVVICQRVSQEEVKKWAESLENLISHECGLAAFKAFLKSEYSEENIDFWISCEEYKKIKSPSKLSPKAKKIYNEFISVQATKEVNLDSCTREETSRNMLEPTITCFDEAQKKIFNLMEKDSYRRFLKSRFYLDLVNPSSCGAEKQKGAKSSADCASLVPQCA
# MrgX1 antagonist – antagonists of human MrgX1 receptor, primary screen, HEK293 cells, Fluo-4 calcium flux; Mas-related G-protein coupled receptor member X1 (Homo sapiens), Q96LB2; BAM8-22 antagonism; hits give low values; B-score at 10 µM; 310,000 tested, 1.3% active;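 active means calcium-response B-score plate-corrected more than 3 library SD below zero, starting fluorescence within 5 deviations, no agonist response on first addition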;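 further: peak minus trough fluorescence over baseline after final BAM8-22 challenge near maximal dose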
# A number is an active result; 0 = inactive; - = no result given.
SMILES,RGS4 act,MrgX1 PAM,MrgX1 agonist,RGS4 block,MrgX1 antagonist
Cc1ccc(SCCNC(=O)c2ccc([N+](=O)[O-])c(C)c2)cc1,0,0,0,0,0
COC(=O)c1cc(S(=O)(=O)NCCc2sccc2C)c[nH]1,0,0,0,0,0
N#C/C(=C\c1c(N2CCN(Cc3ccccc3)CC2)nc2ccccn2c1=O)S(=O)(=O)c1ccccc1,0,0,0,0,0
Cc1ccccc1-n1ncc2c1CC(C)(C)CC2NC(=O)c1ccncc1 (configuration not stated),0,0,0,0,0
Cc1ccc(NC(=O)C2CCCN(S(=O)(=O)c3ccc4[nH]c(=O)ccc4c3)C2)c(C)c1 (configuration not stated),0,0,0,0,0
Cc1nc(NCCc2ccc(F)cc2)c(C#N)c(C)c1[N+](=O)[O-],0,0,38,0,0
COc1ccc(OC)c(NC(=O)c2sc3nc(Cc4ccccc4)cc(C(F)(F)F)c3c2N)c1,0,0,0,0,0
Cc1ccc(S(=O)(=O)N2[C@@H](c3cccc(Cl)c3)C(C(=O)O)=CC[C@H]2c2ccc3c(c2)OCO3)cc1,-,7,0,-,0
COc1ccc(SCC(=O)c2cc(C)c(OC(=S)N(C)C)c(C)c2)cc1,-7,0,0,0,0
Cc1cccc(N2CCN(C(=O)c3ccc4c(c3)NC(=O)C(CSCc3cccc(F)c3)N4)CC2)c1C (configuration not stated),0,0,34,0,0
COc1ccc(CN(C)S(=O)(=O)c2nnc(NC(=O)c3ccccc3)s2)cc1OC,0,0,0,0,0
N#Cc1ccc(NC(=O)CNc2cc(S(=O)(=O)N3CCOCC3)ccc2NCC2CCCO2)cc1 (configuration not stated),0,6.6,0,0,0
Cc1ccc(C(C)C)c(OCc2nn(CC(=O)c3ccc(OC(F)F)cc3)c3[n+]2CCCCC3)c1,0,0,0,0,-5.5
COCc1c(C#N)c(NCCc2ccccc2)nc(C)c1[N+](=O)[O-],0,0,0,0,-6.3
COc1ccc(/C=N/Nc2ncnc3sc(C)c(C)c23)cc1,0,12,0,0,0
O=C(Nc1ccc(Br)c2ccccc12)c1ccc2ccccc2c1O,-7.5,0,0,0,0
CCCOc1ccc(CNC(=O)c2ccc3nc(N4CCOCC4)sc3c2)cc1,0,0,0,0,0
COc1ccc(-c2cc(C(=O)Nc3cc(S(=O)(=O)N4CCOCC4)ccc3N3CCOCC3)c3ccccc3n2)cc1,-7,0,0,0,0
Cc1ccc(CN2CCN(CC(=O)N/N=C/c3ccc(C)o3)CC2)cc1,0,0,0,0,0
CC(C)Oc1ccc(C(=O)NC2CCCCC2)cc1,0,0,0,0,0
CCCN1C2CCCC1CC(NC(=O)Nc1cccc(C(C)=O)c1)C2 (configuration not stated),0,0,0,0,0
COC(=O)C(C(=O)OC)C(C[N+](=O)[O-])c1ccc(OC)c(OC)c1 (configuration not stated),0,0,0,0,0
COc1cccc(-c2nc(N3CCC(C)CC3)c3ccccc3n2)c1O,-7.1,0,0,0,0
COc1ccc(S(=O)(=O)NCc2ccc(C(=O)NCCCN3CC(C)CC(C)C3)cc2)cc1 (configuration not stated),0,0,0,0,0
Cc1ccc2sc(NNC(=O)c3cc(=O)c4ccccc4o3)nc2c1C,0,0,0,0,-8.7
SMILES,RGS4 act,MrgX1 PAM,MrgX1 agonist,RGS4 block,MrgX1 antagonist
COCCn1c(C)cc(C(=O)CSc2nc(C)c(C)c(C)n2)c1C,0,0,0,0,0
CCC(=O)N(CCO)Cc1cc2ccc(C)c(C)c2[nH]c1=O,0,0,0,0,0
O=C(O)c1cccc(Nc2nc(Nc3ccccc3)nc(N3CCCC3)n2)c1,0,0,0,0,0
Cc1ccc(N=C2SC(C(=O)Nc3ccc(OC(F)(F)F)cc3)C(N)=C2C(=O)Nc2c(C)cc(C)cc2C)cc1 (configuration not stated),-,10,0,-,0
O=[N+]([O-])c1ccc(C2=NN(c3ccccc3)C(c3ccco3)C2)cc1 (configuration not stated),-7.16,-,-,0,-
Cc1sc(N(C(=O)CCc2ccccc2)c2ccc(C(=O)O)cc2)nc1-c1ccccc1,0,0,0,0,0
O=C(Nc1ccc(Cl)c(C(F)(F)F)c1)C(=O)N1CCCCC1,0,0,0,0,0
CCn1c(SCC(=O)Nc2nc(C)c(C)s2)nc2cccnc21,0,0,0,0,0
COc1ccccc1C1=NNC(=Nc2cccc(S(=O)(=O)N(C)C)c2)SC1,0,0,0,0,-5
CCOCCCNC(=O)c1ccc2c(=O)n(CCCOCC)c(=S)[nH]c2c1,0,13,0,0,0
CC(C)(C)NC(=S)NNC(=O)[C@H]1C[C@@H]1c1ccccc1,0,0,0,0,0
O=C(/C=C/c1ccc(Cl)cc1)NC1CC2CCC1C2 (configuration not stated),0,7.18,0,0,0
CCN(CC)c1ccc2cc(C(=O)NCc3ccc(F)cc3)c(=N)oc2c1,0,0,37,0,0
O=C(N/C(=C\c1cccnc1)C(=O)N1CCOCC1)c1ccco1,0,0,0,0,-5
Cc1ccc2nc(N3C(=O)C(O)=C(C(=O)c4cc5ccccc5o4)C3c3cccs3)sc2c1 (configuration not stated),0,0,0,0,-5.6
CC(C)(C)n1nnnc1C(c1cccnc1)N(Cc1ccccc1)Cc1cccs1 (configuration not stated),0,0,0,0,-6
O=C(NCc1ccc(Cl)cc1)C1CCCCN1S(=O)(=O)c1ccccc1 (configuration not stated),0,0,0,0,0
CN1CCN(NC(=O)CSc2ccc(Cl)cc2Cl)CC1,0,0,0,0,0
Clc1ccc(CSc2cc3c(nn2)-c2ccccc2CC3)cc1Cl,-8.1,0,0,0,0
CC12CCC(C(=O)N(CSC(=S)N/N=C\c3ccccc3O)C1=O)C2(C)C (configuration not stated),0,9.3,0,0,0
COc1ccc(CCNc2ccc(C(CC(N)=O)NC(=O)c3cc(OC)ccc3OC)cc2[N+](=O)[O-])cc1 (configuration not stated),0,0,0,0,-5
O=C(O)C1C2CCC(O2)C1C(=O)Nc1ccccc1Br (configuration not stated),0,0,0,0,0
Cc1ccc(NC(=O)CCCC(=O)O)c(-c2nc3ccccc3[nH]c2=O)c1,0,0,0,0,0
Cc1nn(-c2ccccc2)c(C)c1NC(=O)COC(=O)c1cc(Br)ccc1O,-7.2,0,0,0,0
O=C(Nc1cccc(-c2nc3ccccc3s2)c1)c1cc(-n2cnnc2)ccc1Cl,-8.3,0,0,0,0
O=[N+]([O-])c1ccc(N/N=C\c2cccn2-c2ccccc2)nc1,0,7.96,0,0,0
COc1ccc(-c2csc(NC(=O)c3ccc(OCC(=O)N4CCOCC4)c(OC)c3)n2)cc1OC,-8.8,0,0,0,0
